This passage reports IC50, Activity and inhibition results from ChEMBL document CHEMBL4229371, “Discovery of [1,2,4]triazolo[3,4-b][1,3,4]thiadiazole derivatives as novel, potent and selective c-Met kinase inhibitors: Synthesis, SAR study, and biological activity” (Eur J Med Chem, 2018).

Experiment [1] concerns the target T1, Hepatocyte growth factor receptor (Homo sapiens, UniProt P08581). The experiment in a line: Inhibition of GST-tagged human c-MET preincubated for 20 mins followed by [33P]-ATP addition and measured after 2 hrs by Hot-Spot kinase assay.
Experiment [2] has as its system SNU-5. The experiment in a line: Antiproliferative activity against human SNU5 cells at 5 uM after 72 hrs by Cell Titer-Glo assay. Format: functional. An outline of the steps: (§1)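 Cell Titer-Glo viability assay. Exponentially growing cells were plated at 4000 per well in RPMI-1640 with 10% FPS and incubated 12 h at 37 °C in 5% CO2. Compound was then added at the indicated final concentrations and cells were held 72 h at 37 °C in 5% CO2. CTG reagent was applied for 10 min at room temperature. Inhibition % = (1 − Vsample/Vvehicle control) × 100.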
In general terms: In ATP-based viability assays light output follows the ATP content of the culture.

Experiment [3] has as its system MKN-45. The experiment in a line: Antiproliferative activity against human MKN45 cells at 5 uM after 72 hrs by Cell Titer-Glo assay. The experiment is classed as functional. An outline of the steps: as §1
Experiment [4] concerns EBC-1. Description: Antiproliferative activity against human EBC1 cells at 5 uM after 72 hrs by Cell Titer-Glo assay. The experiment is classed as functional. The method, boiled down:
as §1

The subject of experiment [5] is MKN-45. Description: Antiproliferative activity against human MKN45 cells at 1 uM after 72 hrs by Cell Titer-Glo assay. The experiment is classed as functional. An outline of the steps:
as §1

Experiment [6] deals with EBC-1. Description: Antiproliferative activity against human EBC1 cells at 1 uM after 72 hrs by Cell Titer-Glo assay. Format: functional. The method, boiled down:
as §1

For experiment [7], the system named is EBC-1. The experiment in a line: Antiproliferative activity against human EBC1 cells after 72 hrs by Cell Titer-Glo assay. The experiment is classed as functional, cell-based. The following applies: EBC-1, 72 h. The method, boiled down: as §1
Experiment [8] deals with Receptor-type tyrosine-protein kinase FLT3 (Homo sapiens) (UniProt P36888). The experiment in a line: Inhibition of GST-tagged human FLT3 at 5 uM preincubated for 20 mins followed by [33P]-ATP addition measured after 2 hrs by Hot-Spot kinase assay. The method, boiled down: (§2)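 Radiometric filter-binding assay with 5 nM human GST-tagged kinase and substrate. Buffer was 20 mM Hepes pH 7.5, 10 mM MgCl2, 1 mM EGTA, 0.02% Brij35, 0.02 mg/mL BSA, 0.1 mM Na3VO4, 2 mM DTT and 1% DMSO. Compound in DMSO was preincubated with kinase for 20 min at room temperature. 33P-ATP was then added and the reaction ran 2 h at room temperature. IC50 values came from curve fitting.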

The target in experiment [9] is Tyrosine-protein kinase ABL1 (Homo sapiens) (UniProt P00519). Description: Inhibition of GST-tagged human ABL1 at 5 uM preincubated for 20 mins followed by [33P]-ATP addition measured after 2 hrs by Hot-Spot kinase assay. The method, boiled down:
as §2

Experiment [10] has as its target Tyrosine-protein kinase receptor UFO (Homo sapiens) (UniProt P30530). Description: Inhibition of GST-tagged human AXL at 5 uM preincubated for 20 mins followed by [33P]-ATP addition measured after 2 hrs by Hot-Spot kinase assay. An outline of the steps:
as §2

The target of experiment [11] is Proto-oncogene tyrosine-protein kinase receptor Ret (Homo sapiens) (UniProt P07949). Description: Inhibition of GST-tagged human RET at 5 uM preincubated for 20 mins followed by [33P]-ATP addition measured after 2 hrs by Hot-Spot kinase assay. The method, boiled down: as §2
The target of experiment [12] is ALK tyrosine kinase receptor (Homo sapiens) (UniProt Q9UM73). Description: Inhibition of GST-tagged human ALK at 5 uM preincubated for 20 mins followed by [33P]-ATP addition measured after 2 hrs by Hot-Spot kinase assay. An outline of the steps:
as §2

The target of experiment [13] is Vascular endothelial growth factor receptor 1 (Homo sapiens) (UniProt P17948). Description: Inhibition of GST-tagged human FLT1 at 5 uM preincubated for 20 mins followed by [33P]-ATP addition measured after 2 hrs by Hot-Spot kinase assay. An outline of the steps: as §2
Sequence of Vascular endothelial growth factor receptor 1 (Homo sapiens) (P17948 whole entry): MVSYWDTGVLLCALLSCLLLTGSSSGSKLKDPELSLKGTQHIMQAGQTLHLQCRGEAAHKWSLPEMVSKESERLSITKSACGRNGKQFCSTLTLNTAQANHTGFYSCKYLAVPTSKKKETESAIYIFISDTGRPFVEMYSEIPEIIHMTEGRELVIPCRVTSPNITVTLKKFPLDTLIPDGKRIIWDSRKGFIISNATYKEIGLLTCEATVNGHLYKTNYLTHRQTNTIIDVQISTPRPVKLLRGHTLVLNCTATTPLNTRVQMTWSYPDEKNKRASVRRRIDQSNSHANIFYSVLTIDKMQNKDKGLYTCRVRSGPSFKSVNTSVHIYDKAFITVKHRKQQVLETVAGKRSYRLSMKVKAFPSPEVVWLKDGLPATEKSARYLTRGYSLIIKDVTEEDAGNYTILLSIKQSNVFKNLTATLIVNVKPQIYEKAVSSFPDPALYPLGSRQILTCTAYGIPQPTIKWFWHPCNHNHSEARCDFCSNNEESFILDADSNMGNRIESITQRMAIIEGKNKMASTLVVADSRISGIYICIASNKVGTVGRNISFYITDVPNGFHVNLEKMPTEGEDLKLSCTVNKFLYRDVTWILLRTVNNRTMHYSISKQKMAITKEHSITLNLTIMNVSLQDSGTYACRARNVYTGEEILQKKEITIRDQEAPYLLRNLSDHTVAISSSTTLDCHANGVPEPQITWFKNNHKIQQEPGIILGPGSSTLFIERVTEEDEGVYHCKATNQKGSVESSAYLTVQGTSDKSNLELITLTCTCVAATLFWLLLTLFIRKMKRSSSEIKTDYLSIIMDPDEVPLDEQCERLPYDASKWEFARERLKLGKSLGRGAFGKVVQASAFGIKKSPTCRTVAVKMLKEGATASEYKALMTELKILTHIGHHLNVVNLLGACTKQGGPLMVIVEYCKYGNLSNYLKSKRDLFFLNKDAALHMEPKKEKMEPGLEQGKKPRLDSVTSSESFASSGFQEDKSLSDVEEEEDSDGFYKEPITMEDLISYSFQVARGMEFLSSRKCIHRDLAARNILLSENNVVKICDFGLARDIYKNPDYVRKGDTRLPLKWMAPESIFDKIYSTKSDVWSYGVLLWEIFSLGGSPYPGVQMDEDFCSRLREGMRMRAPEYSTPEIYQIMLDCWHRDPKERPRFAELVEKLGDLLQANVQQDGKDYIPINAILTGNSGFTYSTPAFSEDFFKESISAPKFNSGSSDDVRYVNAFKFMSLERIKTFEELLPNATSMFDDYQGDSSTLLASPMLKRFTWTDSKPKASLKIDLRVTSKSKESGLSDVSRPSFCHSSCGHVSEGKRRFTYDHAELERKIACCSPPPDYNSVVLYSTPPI
In experiment [14] the target is Vascular endothelial growth factor receptor 2 (Homo sapiens) (UniProt P35968). Description: Inhibition of GST-tagged human KDR at 5 uM preincubated for 20 mins followed by [33P]-ATP addition measured after 2 hrs by Hot-Spot kinase assay. The method, boiled down: as §2
Experiment [15] concerns the target Mast/stem cell growth factor receptor Kit (Homo sapiens) (UniProt P10721). Description: Inhibition of GST-tagged human c-KIT at 5 uM preincubated for 20 mins followed by [33P]-ATP addition measured after 2 hrs by Hot-Spot kinase assay. The method, boiled down: as §2
Experiment [16] deals with Platelet-derived growth factor receptor alpha (Homo sapiens) (UniProt P16234). Description: Inhibition of GST-tagged human PDGFRalpha at 5 uM preincubated for 20 mins followed by [33P]-ATP addition measured after 2 hrs by Hot-Spot kinase assay. The method, boiled down: as §2
Experiment [17] has as its target Angiopoietin-1 receptor (Homo sapiens) (UniProt Q02763). Description: Inhibition of GST-tagged human TIE2 at 5 uM preincubated for 20 mins followed by [33P]-ATP addition measured after 2 hrs by Hot-Spot kinase assay. An outline of the steps: as §2
Experiment [18] concerns the target BDNF/NT-3 growth factors receptor (Homo sapiens) (UniProt Q16620). Description: Inhibition of GST-tagged human TRKB at 5 uM preincubated for 20 mins followed by [33P]-ATP addition measured after 2 hrs by Hot-Spot kinase assay. The method, boiled down: as §2
Experiment [19] deals with Tyrosine-protein kinase Lck (Homo sapiens) (UniProt P06239). The experiment in a line: Inhibition of GST-tagged human LCK at 5 uM preincubated for 20 mins followed by [33P]-ATP addition measured after 2 hrs by Hot-Spot kinase assay. The method, boiled down:
as §2

Experiment [20] deals with T2, Receptor-type tyrosine-protein kinase FLT3 (Homo sapiens, UniProt P36888).
T2 sequence (P36888 whole entry): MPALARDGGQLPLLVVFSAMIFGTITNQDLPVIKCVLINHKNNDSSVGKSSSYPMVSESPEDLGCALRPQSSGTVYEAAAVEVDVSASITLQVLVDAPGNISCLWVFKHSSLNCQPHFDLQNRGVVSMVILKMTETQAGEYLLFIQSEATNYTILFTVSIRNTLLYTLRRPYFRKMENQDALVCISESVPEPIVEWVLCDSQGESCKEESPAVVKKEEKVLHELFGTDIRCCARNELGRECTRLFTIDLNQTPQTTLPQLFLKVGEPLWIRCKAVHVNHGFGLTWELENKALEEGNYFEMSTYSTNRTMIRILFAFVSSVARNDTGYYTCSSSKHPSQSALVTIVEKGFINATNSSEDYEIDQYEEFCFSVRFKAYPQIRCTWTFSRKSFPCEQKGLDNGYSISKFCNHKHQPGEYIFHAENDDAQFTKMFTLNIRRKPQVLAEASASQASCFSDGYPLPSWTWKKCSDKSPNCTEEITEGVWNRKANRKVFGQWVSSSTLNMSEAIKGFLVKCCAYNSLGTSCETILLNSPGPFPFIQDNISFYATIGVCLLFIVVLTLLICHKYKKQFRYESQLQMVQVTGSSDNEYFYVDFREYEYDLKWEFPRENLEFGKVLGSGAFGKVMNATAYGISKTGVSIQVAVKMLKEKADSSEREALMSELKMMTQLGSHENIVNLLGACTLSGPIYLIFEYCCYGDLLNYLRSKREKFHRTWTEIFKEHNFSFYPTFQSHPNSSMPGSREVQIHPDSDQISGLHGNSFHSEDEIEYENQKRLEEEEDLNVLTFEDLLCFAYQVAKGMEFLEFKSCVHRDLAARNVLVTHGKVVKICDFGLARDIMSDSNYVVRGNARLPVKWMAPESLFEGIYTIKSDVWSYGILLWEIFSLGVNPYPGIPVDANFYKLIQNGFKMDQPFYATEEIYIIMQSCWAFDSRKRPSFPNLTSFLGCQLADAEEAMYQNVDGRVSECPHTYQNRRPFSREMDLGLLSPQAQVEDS
Description: Inhibition of GST-tagged human FLT3 preincubated for 20 mins followed by [33P]-ATP addition measured after 2 hrs by Hot-Spot kinase assay. The method, boiled down:
as §2

The target in experiment [21] is T1, Hepatocyte growth factor receptor. Description: Inhibition of HGF-induced c-MET phosphorylation at Tyr1234/1235 in human MKN45 cells after 1 hr by Western blot analysis. Format: cell-based. An outline of the steps:
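MKN45 cells were plated at 2x10^4 per well in RPMI-1640 with 10% FPS and treated with a range of doses for 1 h. Lysis was in ice-cold RIPA with protease inhibitors. Lysate holding 30 µg protein (BCA) was run on SDS-PAGE and blotted to PVDF. Membranes were blocked in 5% skim milk, given primary antibody overnight at 4 °C, then HRP secondary for 1 h at room temperature, and read by ECL.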
(In general: Immunoblotting shows a protein as a band on a membrane.)

T1 sequence (P08581 whole entry): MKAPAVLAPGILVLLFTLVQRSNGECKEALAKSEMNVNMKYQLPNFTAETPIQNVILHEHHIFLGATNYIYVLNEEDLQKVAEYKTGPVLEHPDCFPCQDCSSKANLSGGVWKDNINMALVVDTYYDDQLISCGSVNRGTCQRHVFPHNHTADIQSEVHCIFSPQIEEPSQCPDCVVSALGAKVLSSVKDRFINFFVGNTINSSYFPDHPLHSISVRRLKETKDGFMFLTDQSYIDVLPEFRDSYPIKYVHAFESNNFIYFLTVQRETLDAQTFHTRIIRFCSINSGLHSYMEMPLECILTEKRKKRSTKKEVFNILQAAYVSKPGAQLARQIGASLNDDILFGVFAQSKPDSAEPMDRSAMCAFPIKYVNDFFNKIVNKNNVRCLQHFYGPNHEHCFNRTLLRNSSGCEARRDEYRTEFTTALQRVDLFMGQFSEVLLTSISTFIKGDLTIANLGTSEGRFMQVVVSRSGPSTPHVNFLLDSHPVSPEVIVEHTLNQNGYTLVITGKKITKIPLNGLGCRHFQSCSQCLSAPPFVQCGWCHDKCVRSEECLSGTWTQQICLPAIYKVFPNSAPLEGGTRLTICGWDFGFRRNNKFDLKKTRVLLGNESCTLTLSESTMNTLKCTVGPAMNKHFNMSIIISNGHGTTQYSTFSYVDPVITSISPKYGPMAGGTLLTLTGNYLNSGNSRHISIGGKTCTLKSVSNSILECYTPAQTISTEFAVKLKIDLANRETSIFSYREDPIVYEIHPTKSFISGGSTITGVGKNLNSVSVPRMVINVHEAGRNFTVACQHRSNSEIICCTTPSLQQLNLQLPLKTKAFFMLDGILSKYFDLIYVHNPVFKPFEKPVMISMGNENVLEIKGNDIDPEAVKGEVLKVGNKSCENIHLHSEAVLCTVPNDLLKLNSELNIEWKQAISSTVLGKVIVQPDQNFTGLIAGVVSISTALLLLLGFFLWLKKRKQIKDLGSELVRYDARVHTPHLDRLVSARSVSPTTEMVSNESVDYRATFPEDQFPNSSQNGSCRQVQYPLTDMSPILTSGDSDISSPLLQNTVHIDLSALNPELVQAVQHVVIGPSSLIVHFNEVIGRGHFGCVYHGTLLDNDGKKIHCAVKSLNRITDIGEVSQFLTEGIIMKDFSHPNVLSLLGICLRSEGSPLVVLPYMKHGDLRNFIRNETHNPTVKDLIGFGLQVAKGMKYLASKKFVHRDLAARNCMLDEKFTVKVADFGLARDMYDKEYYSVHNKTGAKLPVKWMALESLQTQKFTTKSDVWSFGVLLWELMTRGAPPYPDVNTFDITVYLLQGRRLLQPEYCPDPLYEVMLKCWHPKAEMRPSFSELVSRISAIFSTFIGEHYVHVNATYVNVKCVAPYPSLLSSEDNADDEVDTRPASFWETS
Sequence of Angiopoietin-1 receptor (Homo sapiens) (Q02763 whole entry): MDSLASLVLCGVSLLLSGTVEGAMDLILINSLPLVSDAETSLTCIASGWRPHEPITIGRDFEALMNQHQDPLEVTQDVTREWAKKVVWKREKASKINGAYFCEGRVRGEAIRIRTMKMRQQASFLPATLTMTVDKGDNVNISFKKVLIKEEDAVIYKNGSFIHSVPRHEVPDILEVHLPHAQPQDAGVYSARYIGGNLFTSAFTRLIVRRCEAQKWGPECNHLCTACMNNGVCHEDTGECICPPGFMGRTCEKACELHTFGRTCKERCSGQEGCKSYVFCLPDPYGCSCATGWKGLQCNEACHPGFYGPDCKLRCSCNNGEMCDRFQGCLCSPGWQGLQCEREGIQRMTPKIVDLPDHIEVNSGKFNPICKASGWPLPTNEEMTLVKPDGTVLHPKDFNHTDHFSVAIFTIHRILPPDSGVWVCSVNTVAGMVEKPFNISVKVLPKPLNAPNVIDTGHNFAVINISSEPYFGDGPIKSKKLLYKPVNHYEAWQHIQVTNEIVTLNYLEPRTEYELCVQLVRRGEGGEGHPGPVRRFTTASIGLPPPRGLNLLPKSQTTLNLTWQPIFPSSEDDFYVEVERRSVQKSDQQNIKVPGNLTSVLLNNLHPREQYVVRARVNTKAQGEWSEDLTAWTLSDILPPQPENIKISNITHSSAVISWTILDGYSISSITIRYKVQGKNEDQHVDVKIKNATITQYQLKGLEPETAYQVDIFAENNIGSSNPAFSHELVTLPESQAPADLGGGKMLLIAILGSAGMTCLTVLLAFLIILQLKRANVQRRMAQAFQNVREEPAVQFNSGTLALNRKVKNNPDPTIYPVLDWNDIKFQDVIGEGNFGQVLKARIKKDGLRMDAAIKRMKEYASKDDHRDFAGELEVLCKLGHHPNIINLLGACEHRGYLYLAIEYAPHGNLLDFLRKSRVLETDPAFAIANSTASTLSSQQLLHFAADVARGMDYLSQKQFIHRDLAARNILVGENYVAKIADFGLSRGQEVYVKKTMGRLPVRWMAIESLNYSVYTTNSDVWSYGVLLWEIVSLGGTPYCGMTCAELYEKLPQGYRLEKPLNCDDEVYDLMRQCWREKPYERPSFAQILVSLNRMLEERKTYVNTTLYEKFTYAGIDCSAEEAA
Sequence of Mast/stem cell growth factor receptor Kit (Homo sapiens) (P10721 whole entry): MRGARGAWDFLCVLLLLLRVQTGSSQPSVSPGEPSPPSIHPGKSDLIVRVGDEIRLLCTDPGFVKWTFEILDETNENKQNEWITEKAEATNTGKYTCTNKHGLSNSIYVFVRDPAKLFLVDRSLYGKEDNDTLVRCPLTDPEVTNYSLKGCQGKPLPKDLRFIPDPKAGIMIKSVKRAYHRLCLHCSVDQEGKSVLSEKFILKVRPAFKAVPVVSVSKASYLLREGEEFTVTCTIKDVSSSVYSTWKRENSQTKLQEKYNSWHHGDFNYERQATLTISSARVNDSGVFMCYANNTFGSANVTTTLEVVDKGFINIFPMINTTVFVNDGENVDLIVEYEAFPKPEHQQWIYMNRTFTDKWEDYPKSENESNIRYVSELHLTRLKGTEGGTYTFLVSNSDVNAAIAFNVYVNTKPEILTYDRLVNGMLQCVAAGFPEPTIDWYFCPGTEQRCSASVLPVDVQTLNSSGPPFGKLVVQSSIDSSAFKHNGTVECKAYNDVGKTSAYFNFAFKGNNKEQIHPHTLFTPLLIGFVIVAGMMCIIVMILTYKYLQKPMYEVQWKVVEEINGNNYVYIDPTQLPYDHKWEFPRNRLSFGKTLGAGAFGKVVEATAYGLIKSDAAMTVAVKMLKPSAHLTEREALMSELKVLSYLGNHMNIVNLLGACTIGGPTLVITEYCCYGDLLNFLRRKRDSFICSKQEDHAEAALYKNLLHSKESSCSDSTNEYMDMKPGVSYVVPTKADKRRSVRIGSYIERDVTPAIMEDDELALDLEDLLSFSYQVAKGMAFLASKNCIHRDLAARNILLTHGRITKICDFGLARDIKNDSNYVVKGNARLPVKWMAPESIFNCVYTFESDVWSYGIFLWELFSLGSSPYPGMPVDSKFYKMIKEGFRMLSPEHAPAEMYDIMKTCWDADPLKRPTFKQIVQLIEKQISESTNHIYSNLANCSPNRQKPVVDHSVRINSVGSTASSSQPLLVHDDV

For `COc1ccc2c(OCc3nnc4sc(-c5cnn(C)c5)nn34)ccnc2c1`, the IC50 (usually the concentration needed to halve the response being measured) in [1] turned out to be 2.02 nM; in [7], 88 nM; in [20], 1370 nM. The Activity turned out to be 68.7% in experiment [2]; 71.9% in experiment [3]; 84.4% in experiment [4]; 73.6% in [5]; 90.9% in experiment [6]. Also, the inhibition (usually the change of the read-out against control, counted positive when it falls) was 69.7% in experiment [8]; 14.9% in experiment [9]; 11.1% in experiment [10]; -0.73% in [11]; -1.59% in [12]; 0.28% in experiment [13]. Moreover, the inhibition in [14] was -3.93%; in experiment [15], 10.9%; in [16], -3.29%; in experiment [17] it was -7.71%; in experiment [18], 0.04%; in experiment [19], -0.81%. For the same compound, the inhibition entry in experiment [21] was “Dose-dependent effect”.
